Test system: Trypanosoma cruzi
Experiment: Ratio of compound activity to WC-9 activity for Trypanosoma cruzi amastigotes
Assay type: functional
Settings: not given

Compound | Ratio
CCCCCCNCC(P(=O)(O)O)P(=O)(O)O | 15

Test system: Vero
Experiment: Cytotoxicity against african green monkey Vero cells at 25 uM
Assay type: cell-based
Settings: chlorocebus sabaeus
In short: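 Host-cell toxicity toward irradiated, T. cruzi-infected Vero cells was judged by visual inspection during the amastigote assay. Drugs went up to 25 μM in RPMI with 10% FBS at 35 °C, 7% CO2, over 3 days.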

Compound | Activity
CCCCCCCNCC(O)(P(=O)(O)O)P(=O)(O)O | Non-toxic
CCCCCNCC(O)(P(=O)(O)O)P(=O)(O)O | Non-toxic
CCCCCCNCC(O)(P(=O)(O)O)P(=O)(O)O | Non-toxic
CCCCCCCCNCC(O)(P(=O)(O)O)P(=O)(O)O | Non-toxic
CCCCCCCCCCNCC(O)(P(=O)(O)O)P(=O)(O)O | Non-toxic

Test system: not listed separately
Experiment: Cytotoxicity against hTerT cells
Assay type: cell-based
Settings: human
In short: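 Toxicity toward hTerT host cells was judged by visual inspection during the tachyzoite growth assay. Cells were in DMEM-HG with 1% FBS at 37 °C, 5% CO2.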

Compound | Activity
CCCCCCCNCC(O)(P(=O)(O)O)P(=O)(O)O | Non-toxic
CCCCCNCC(O)(P(=O)(O)O)P(=O)(O)O | Non-toxic
CCCCCCNCC(O)(P(=O)(O)O)P(=O)(O)O | Non-toxic
CCCCCCCCNCC(O)(P(=O)(O)O)P(=O)(O)O | Non-toxic
CCCCCCCCCCNCC(O)(P(=O)(O)O)P(=O)(O)O | Non-toxic

Test system: Trypanosoma cruzi
Experiment: Antimicrobial activity against Trypanosoma cruzi
Assay type: functional
Settings: read-out: ED50 (the source's name)

EC50 [µM] | Compound
0.67 | CCCCCCCCCCCCNCC(P(=O)(O)O)P(=O)(O)O
2.77 | O=C(Cn1ccnc1[N+](=O)[O-])NCc1ccccc1 [BENZNIDAZOLE]

Test system: Toxoplasma gondii
Experiment: Antimicrobial activity against Toxoplasma gondii tachyzoites expressing red fluorescence protein infected in hTerT cells measured daily by fluorescence assay
Assay type: functional
Settings: read-out: ED50 (the source's name)
In short: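 Tachyzoites expressing red fluorescent protein, maintained in hTerT cells in DMEM-HG with 1% FBS, 2 mM glutamine, 1 mM pyruvate, 37 °C, 5% CO2. Confluent hTerT monolayers infected with 10^4 filtered, needle-passed tachyzoites/well. Drugs serially diluted in the same medium. Fluorescence read daily from the bottom (ex 510, em 540 nm).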

Compound | EC50 [µM]
CCCCCCCNCC(O)(P(=O)(O)O)P(=O)(O)O | ≥ 10
CCCCCNCC(O)(P(=O)(O)O)P(=O)(O)O | > 10
CCCCCCNCC(O)(P(=O)(O)O)P(=O)(O)O | 4.68
CCCCCCCCNCC(O)(P(=O)(O)O)P(=O)(O)O | 2
O=P(O)(O)C(O)(Cc1cccnc1)P(=O)(O)O [RISEDRONIC ACID] | 2.4

Test system: Trypanosoma cruzi
Experiment: Antimicrobial activity against Trypanosoma cruzi amastigotes
Assay type: functional
Settings: read-out: ED50 (the source's name)
In short: (§1)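 Vero cells were gamma-irradiated (2,000 Rads), seeded at 3.4×10^4/well in RPMI with 10% FBS, and incubated overnight at 35 °C, 7% CO2. […] Compounds were given in serial dilutions (1.56–25 μM), each in quadruplicate, with benznidazole (0.39–6.25 μM) as reference. Fluorescence was read on day 3 post-infection, and IC50 was obtained by non-linear regression.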

EC50 [µM] | Compound
0.84 | CCCCCCNCC(P(=O)(O)O)P(=O)(O)O

Test system: Trypanosoma cruzi
Experiment: Antimicrobial activity against Trypanosoma cruzi CL amastigotes infected in african green monkey Vero cells measured on day 3 by fluorescence assay
Assay type: functional
Settings: 72 h, read-out: ED50 (the source's name)
In short: as §1

Compound | EC50 [µM]
CCCCCCCNCC(O)(P(=O)(O)O)P(=O)(O)O | > 20
CCCCCNCC(O)(P(=O)(O)O)P(=O)(O)O | > 20
CCCCCCNCC(O)(P(=O)(O)O)P(=O)(O)O | > 20
O=C(Cn1ccnc1[N+](=O)[O-])NCc1ccccc1 [BENZNIDAZOLE] | 1.44

Test system: Vero
Experiment: Cytotoxicity against african green monkey Vero cells at 10 uM
Assay type: cell-based
Settings: chlorocebus sabaeus

Compound | Activity
CCCCCCCCNCC(O)(P(=O)(O)O)P(=O)(O)O | Toxic

Test system: not listed separately
Experiment: […]
Set-up: species or system Trypanosoma cruzi
Settings: not given

Compound | IC50 [µM]
CCCCCCCNCC(O)(P(=O)(O)O)P(=O)(O)O | > 10
CCCCCNCC(O)(P(=O)(O)O)P(=O)(O)O | > 10
CCCCCCNCC(O)(P(=O)(O)O)P(=O)(O)O | > 10
CCCCCCCCNCC(O)(P(=O)(O)O)P(=O)(O)O | > 10
CCCCCCCCCCNCC(O)(P(=O)(O)O)P(=O)(O)O | > 10

Test system: Trypanosoma cruzi
Experiment: Antimicrobial activity against Trypanosoma cruzi CL amastigotes infected in african green monkey Vero cells at 10 uM measured on day 3 by fluorescence assay
Assay type: functional
Settings: 72 h
In short: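 Vero host cells, gamma-irradiated (2,000 Rads), seeded at 3.4×10^4/well in RPMI with 10% FBS and incubated overnight at 35 °C, 7% CO2. […] Compounds were added in RPMI, in quadruplicate, with no-parasite background and no-drug controls. Fluorescence was read at day 3 post-infection.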

Compound | inhibition at 10 µM [%]
CCCCCCCCNCC(O)(P(=O)(O)O)P(=O)(O)O | 46
CCCCCCCCCCNCC(O)(P(=O)(O)O)P(=O)(O)O | 42

Target: T1, Farnesyl diphosphate synthase (Toxoplasma gondii, UniProt Q197X6)
T1 sequence (Q197X6 whole entry): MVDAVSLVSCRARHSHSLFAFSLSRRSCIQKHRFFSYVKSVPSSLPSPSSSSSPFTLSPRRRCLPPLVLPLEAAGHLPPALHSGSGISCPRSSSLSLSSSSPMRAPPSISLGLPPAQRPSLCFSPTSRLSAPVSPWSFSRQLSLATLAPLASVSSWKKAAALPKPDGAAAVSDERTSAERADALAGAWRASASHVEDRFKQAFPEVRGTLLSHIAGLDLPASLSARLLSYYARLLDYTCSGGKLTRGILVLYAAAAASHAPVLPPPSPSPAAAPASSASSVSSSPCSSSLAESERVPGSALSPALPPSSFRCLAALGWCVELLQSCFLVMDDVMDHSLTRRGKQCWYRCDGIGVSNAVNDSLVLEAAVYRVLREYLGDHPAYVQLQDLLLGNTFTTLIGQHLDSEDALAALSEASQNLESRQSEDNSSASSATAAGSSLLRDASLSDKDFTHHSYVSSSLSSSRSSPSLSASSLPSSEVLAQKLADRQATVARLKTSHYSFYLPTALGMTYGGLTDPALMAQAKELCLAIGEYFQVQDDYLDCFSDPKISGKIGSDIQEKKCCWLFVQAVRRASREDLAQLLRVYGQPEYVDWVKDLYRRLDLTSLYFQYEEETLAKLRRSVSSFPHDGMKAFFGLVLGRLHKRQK
Experiment: Inhibition of Toxoplasma gondii FPPS
Settings: not given

Compound | IC50 [µM]
CCCCCCCCC(F)(P(=O)(O)O)P(=O)(O)O | 0.035
CCCCCCCCCC(F)(P(=O)(O)O)P(=O)(O)O | 0.06
CCCCCNCC(O)(P(=O)(O)O)P(=O)(O)O | 0.067
CCCCCCNCC(O)(P(=O)(O)O)P(=O)(O)O | 0.051
CCCCCCCCNCC(O)(P(=O)(O)O)P(=O)(O)O | 0.039
CCCCCCCCCCNCC(O)(P(=O)(O)O)P(=O)(O)O | 0.125

Test system: Toxoplasma gondii
Experiment: Antimicrobial activity against Toxoplasma gondii tachyzoites expressing red fluorescence protein infected in hTerT cells at 10 uM measured daily by fluorescence assay
Assay type: functional
Settings: not given

Compound | inhibition at 10 µM [%]
CCCCCCCCCCNCC(O)(P(=O)(O)O)P(=O)(O)O | 14.9

Reference: ChEMBL document CHEMBL3098043, “New insights into molecular recognition of 1,1-bisphosphonic acids by farnesyl diphosphate synthase” (Bioorg Med Chem, 2014)
